One experiment concerns the target Histone deacetylase 1 (Homo sapiens, UniProt Q13547). Put plainly: Inhibition of recombinant HDAC1 assessed as inhibition of fluorogenic aminocoumarin release from substrate by trypsin-coupled biochemical assay. In outline:
(§1)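 Trypsin-coupled fluorogenic assay. Substrate is an acetylated lysine tripeptide amide-linked to aminocoumarin (AMC). HDAC deacetylation allows trypsin to release AMC, and the fluorescence increase is read. Compound was tested at various concentrations and normalized to a DMSO control. IC50 was derived by non-linear regression fit.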

The next experiment deals with Histone deacetylase 2 (Homo sapiens, UniProt Q92769). Put plainly: Inhibition of recombinant HDAC2 assessed as inhibition of fluorogenic aminocoumarin release from substrate by trypsin-coupled biochemical assay.
Histone deacetylase 2, sequence (Q92769 whole entry): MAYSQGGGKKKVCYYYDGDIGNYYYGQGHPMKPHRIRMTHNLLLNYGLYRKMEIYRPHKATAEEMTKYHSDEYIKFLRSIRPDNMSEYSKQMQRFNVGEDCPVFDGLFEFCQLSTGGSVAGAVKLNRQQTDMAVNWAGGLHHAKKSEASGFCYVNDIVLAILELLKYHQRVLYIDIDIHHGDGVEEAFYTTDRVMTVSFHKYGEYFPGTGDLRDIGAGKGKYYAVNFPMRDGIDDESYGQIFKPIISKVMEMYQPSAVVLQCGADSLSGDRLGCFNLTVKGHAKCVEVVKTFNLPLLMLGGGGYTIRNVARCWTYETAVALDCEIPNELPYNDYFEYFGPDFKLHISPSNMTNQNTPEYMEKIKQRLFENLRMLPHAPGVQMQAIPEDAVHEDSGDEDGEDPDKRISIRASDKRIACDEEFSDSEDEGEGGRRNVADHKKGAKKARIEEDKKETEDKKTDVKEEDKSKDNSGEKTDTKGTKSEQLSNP
The target of the next experiment is Histone deacetylase 3 (Homo sapiens, UniProt O15379). The experiment in a line: Inhibition of recombinant HDAC3 assessed as inhibition of fluorogenic aminocoumarin release from substrate by trypsin-coupled biochemical assay. In outline:
as §1

In the next experiment the target is Histone deacetylase 4 (Homo sapiens, UniProt P56524). The experiment in a line: Inhibition of recombinant HDAC4 assessed as inhibition of fluorogenic aminocoumarin release from substrate by trypsin-coupled biochemical assay. In outline: as §1
Histone deacetylase 4, sequence (P56524 whole entry): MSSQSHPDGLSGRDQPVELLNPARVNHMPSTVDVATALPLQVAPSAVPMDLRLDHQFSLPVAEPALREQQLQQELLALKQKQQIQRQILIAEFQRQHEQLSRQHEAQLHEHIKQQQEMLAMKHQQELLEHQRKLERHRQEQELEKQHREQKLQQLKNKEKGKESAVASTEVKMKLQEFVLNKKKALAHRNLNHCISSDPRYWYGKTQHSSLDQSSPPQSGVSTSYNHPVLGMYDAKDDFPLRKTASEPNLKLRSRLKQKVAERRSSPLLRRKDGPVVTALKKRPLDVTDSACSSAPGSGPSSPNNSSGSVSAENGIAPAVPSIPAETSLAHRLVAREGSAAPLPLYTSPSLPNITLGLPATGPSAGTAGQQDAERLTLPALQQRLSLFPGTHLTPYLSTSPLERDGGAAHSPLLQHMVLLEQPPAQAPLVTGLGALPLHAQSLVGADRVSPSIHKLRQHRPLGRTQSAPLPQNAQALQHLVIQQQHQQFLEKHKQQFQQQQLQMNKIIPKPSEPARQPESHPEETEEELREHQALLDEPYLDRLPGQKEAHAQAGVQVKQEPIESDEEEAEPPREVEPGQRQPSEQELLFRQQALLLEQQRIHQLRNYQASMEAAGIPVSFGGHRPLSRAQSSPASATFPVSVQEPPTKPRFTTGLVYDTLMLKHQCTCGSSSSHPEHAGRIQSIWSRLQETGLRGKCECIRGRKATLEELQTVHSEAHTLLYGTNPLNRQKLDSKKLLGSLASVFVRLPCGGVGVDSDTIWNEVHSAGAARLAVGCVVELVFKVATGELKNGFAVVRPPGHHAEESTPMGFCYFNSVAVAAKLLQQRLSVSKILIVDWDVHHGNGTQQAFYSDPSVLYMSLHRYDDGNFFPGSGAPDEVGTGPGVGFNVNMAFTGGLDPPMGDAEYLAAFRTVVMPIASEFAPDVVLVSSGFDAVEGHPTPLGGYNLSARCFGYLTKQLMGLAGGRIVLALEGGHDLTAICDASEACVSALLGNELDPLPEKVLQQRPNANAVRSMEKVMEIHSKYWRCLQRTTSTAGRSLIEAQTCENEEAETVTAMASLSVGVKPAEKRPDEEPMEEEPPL
A further experiment has as its target Histone deacetylase 5 (Homo sapiens, UniProt Q9UQL6). The experiment in a line: Inhibition of recombinant HDAC5 assessed as inhibition of fluorogenic aminocoumarin release from substrate by trypsin-coupled biochemical assay. The procedure, abridged: as §1
The target in experiment [1] is T1, Protein deacetylase HDAC6 (Homo sapiens, UniProt Q9UBN7).
T1 sequence (Q9UBN7 whole entry): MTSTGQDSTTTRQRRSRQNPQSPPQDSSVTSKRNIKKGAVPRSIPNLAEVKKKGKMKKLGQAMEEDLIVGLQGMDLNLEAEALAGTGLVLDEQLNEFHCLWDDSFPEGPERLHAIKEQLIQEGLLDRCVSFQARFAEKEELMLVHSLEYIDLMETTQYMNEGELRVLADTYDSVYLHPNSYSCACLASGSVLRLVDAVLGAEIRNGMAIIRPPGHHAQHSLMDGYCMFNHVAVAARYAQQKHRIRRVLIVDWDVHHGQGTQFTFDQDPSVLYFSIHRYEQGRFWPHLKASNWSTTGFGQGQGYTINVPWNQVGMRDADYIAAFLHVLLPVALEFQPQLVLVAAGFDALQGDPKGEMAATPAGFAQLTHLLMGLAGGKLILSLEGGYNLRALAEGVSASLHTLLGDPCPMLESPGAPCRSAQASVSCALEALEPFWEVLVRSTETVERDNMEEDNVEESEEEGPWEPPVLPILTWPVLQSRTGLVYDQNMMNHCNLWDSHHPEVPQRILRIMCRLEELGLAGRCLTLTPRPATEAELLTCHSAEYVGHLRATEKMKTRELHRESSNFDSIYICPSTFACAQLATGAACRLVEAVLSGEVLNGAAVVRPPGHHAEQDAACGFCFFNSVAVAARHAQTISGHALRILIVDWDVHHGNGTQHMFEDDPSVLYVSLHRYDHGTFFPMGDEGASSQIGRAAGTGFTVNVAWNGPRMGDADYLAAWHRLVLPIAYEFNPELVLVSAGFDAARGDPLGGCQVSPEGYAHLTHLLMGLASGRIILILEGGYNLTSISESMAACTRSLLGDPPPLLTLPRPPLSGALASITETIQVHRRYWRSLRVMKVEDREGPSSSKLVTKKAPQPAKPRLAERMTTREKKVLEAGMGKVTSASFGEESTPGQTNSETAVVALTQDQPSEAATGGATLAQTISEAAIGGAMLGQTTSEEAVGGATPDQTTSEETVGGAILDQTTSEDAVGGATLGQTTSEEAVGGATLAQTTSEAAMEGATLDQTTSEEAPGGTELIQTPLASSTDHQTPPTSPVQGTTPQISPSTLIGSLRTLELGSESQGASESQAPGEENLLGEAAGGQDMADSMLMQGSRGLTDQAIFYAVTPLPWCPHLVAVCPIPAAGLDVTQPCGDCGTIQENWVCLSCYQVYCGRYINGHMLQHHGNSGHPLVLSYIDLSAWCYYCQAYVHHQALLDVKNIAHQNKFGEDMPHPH
Put plainly: Inhibition of recombinant HDAC6 assessed as inhibition of fluorogenic aminocoumarin release from substrate by trypsin-coupled biochemical assay. The procedure, abridged:
as §1

For another experiment, the target named is T2, Histone deacetylase 7 (Homo sapiens, UniProt Q8WUI4).
T2 sequence (Q8WUI4 whole entry): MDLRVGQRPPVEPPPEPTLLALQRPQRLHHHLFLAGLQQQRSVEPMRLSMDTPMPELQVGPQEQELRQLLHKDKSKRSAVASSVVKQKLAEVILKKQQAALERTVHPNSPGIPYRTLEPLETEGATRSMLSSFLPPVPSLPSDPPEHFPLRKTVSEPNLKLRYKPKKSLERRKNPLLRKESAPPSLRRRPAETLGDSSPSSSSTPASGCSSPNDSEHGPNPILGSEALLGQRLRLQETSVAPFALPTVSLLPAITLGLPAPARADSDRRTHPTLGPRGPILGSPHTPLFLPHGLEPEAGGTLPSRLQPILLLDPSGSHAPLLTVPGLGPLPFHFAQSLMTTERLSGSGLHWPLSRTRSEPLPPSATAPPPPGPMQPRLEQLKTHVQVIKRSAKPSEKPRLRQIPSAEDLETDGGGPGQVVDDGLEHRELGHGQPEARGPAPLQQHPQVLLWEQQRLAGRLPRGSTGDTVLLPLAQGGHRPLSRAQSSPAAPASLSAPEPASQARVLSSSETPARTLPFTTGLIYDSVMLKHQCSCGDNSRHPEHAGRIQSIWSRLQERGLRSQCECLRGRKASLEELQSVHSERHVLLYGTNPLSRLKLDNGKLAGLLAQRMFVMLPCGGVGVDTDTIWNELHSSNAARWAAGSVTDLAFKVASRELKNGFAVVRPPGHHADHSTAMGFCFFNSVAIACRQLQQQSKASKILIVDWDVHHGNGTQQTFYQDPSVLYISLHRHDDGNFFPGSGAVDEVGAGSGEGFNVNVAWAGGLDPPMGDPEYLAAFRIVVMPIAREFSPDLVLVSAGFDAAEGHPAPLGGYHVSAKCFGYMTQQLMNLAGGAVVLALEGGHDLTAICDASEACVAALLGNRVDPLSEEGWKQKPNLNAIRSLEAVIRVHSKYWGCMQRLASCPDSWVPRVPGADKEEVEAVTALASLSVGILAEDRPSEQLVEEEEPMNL
Put plainly: Inhibition of recombinant HDAC7 assessed as inhibition of fluorogenic aminocoumarin release from substrate by trypsin-coupled biochemical assay.

For the next experiment, the target named is T3, Histone deacetylase 8 (Homo sapiens, UniProt Q9BY41).
T3 sequence (Q9BY41 whole entry): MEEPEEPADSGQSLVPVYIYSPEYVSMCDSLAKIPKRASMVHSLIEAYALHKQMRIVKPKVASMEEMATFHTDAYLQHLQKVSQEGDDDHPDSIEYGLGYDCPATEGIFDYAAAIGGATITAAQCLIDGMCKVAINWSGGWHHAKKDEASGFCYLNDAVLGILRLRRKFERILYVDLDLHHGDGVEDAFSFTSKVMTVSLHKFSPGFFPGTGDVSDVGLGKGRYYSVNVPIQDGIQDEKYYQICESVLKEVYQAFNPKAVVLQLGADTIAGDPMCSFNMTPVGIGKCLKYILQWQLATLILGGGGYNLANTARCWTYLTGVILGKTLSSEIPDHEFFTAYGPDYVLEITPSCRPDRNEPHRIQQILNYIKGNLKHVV
The experiment in a line: Inhibition of recombinant HDAC8 assessed as inhibition of fluorogenic aminocoumarin release from substrate by trypsin-coupled biochemical assay. The procedure, abridged:
as §1

The next experiment addresses Histone deacetylase 9 (Homo sapiens, UniProt Q9UKV0). The experiment in a line: Inhibition of recombinant HDAC9 assessed as inhibition of fluorogenic aminocoumarin release from substrate by trypsin-coupled biochemical assay. In outline: as §1

Histone deacetylase 1, sequence (Q13547 whole entry): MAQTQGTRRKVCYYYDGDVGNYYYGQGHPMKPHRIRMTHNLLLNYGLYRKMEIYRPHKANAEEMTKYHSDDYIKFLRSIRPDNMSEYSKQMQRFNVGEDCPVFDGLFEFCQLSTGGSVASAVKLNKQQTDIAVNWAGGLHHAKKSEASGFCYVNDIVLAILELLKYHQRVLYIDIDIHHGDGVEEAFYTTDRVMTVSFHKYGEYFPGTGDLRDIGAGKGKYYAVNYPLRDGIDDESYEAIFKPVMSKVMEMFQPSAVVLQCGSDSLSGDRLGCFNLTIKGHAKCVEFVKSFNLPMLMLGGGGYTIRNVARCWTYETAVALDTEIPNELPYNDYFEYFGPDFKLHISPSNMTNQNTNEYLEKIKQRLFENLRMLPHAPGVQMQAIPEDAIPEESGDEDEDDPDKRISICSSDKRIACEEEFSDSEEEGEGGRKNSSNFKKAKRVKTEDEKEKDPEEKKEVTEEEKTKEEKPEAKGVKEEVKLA
Histone deacetylase 3, sequence (O15379 whole entry): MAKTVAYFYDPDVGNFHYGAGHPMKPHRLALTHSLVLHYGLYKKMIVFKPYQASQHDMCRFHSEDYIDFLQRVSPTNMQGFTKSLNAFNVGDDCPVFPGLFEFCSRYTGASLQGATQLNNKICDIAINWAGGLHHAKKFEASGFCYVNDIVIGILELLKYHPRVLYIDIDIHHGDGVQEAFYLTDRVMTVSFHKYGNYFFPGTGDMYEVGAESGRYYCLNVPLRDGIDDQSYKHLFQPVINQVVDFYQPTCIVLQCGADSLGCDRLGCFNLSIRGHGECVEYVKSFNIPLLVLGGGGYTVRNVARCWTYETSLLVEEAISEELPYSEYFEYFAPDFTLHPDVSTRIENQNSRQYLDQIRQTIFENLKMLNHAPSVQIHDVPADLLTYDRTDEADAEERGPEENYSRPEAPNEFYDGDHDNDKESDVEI
Histone deacetylase 5, sequence (Q9UQL6 whole entry): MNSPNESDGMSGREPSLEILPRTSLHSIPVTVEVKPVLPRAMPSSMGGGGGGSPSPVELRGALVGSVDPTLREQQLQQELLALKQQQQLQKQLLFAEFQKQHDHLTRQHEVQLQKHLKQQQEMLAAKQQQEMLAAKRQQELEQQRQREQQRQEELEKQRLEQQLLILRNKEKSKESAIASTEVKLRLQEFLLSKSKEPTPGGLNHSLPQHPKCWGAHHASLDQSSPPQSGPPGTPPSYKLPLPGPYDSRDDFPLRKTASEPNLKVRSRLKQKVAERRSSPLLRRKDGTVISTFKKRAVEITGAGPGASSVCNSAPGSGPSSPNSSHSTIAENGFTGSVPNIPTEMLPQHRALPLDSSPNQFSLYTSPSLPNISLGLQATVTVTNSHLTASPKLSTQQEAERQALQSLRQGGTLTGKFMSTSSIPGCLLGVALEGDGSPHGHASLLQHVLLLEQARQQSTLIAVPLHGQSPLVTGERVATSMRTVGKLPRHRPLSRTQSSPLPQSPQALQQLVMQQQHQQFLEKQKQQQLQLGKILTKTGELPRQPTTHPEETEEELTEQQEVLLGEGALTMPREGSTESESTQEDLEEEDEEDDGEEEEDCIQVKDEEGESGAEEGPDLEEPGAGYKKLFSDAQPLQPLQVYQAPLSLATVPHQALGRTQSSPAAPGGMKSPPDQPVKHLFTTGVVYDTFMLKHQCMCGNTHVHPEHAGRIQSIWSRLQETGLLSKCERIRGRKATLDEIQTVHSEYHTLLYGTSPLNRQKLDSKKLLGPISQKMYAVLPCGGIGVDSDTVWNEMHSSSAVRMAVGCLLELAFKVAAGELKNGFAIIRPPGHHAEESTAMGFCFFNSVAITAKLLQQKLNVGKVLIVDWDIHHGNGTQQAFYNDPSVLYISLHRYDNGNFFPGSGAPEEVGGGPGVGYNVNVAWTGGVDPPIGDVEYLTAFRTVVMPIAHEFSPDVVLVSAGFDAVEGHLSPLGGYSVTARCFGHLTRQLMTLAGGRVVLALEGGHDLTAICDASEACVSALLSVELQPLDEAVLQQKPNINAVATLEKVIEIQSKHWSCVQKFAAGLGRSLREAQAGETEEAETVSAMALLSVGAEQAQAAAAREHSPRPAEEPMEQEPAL
Histone deacetylase 9, sequence (Q9UKV0 whole entry): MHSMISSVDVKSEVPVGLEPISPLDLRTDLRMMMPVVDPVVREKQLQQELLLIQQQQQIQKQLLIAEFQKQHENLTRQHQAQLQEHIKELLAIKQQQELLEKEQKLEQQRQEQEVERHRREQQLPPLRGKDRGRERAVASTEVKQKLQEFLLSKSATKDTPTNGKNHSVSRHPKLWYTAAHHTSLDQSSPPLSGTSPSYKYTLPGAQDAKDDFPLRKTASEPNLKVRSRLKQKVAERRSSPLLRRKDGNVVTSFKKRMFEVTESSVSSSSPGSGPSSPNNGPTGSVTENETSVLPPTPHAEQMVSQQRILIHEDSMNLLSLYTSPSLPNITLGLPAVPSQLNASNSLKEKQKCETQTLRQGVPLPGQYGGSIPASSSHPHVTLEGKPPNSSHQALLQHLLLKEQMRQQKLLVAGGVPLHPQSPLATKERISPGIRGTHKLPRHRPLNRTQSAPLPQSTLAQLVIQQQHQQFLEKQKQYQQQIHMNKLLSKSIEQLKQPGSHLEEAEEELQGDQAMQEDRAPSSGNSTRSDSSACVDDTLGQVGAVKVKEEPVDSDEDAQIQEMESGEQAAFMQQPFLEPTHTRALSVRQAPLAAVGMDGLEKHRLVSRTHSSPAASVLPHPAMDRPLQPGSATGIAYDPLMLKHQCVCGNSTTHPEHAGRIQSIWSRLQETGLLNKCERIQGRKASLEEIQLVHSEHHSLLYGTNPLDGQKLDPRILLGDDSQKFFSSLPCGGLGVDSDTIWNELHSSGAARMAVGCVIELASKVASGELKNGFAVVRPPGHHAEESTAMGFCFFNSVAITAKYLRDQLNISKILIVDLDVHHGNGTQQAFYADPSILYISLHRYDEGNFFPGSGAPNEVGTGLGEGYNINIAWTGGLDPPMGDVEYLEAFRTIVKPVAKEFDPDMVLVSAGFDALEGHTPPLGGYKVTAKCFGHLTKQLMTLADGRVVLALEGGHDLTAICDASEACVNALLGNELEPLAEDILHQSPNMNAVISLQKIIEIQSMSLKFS

With `Cc1cc(=O)[nH]c(SCC(=O)NCCCCc2ccccc2)n1`, the IC50 (at Histone deacetylase 1; at Histone deacetylase 2; at Histone deacetylase 3; at Histone deacetylase 4; at Histone deacetylase 5; in experiment [1]) was above 100 µM each time. In addition, the IC50 at Histone deacetylase 7, at Histone deacetylase 8 and on Histone deacetylase 9 was above 100 µM in each case.

As for `Cc1cc(O)nc(SCC(=O)c2ccccc2)n1`, the IC50 (on Histone deacetylase 1; at Histone deacetylase 2; at Histone deacetylase 3; at Histone deacetylase 4; on Histone deacetylase 5; in [1]) was above 100 µM each time. Further, the IC50 (in general, the point on the concentration scale where inhibition reaches its midpoint) at Histone deacetylase 7 is 13.7 µM; at Histone deacetylase 8, above 100 µM; on Histone deacetylase 9, above 100 µM.

Consider `CC(=O)Nc1ccc(C(O)CSc2nc(C)cc(O)n2)cc1` (stereo unspecified), for which the half-inhibitory concentration (IC50) (at Histone deacetylase 1; on Histone deacetylase 2; on Histone deacetylase 3; on Histone deacetylase 4; at Histone deacetylase 5; in [1]) was above 100 µM each time. Also, the IC50 on Histone deacetylase 7, on Histone deacetylase 8 and at Histone deacetylase 9 was above 100 µM throughout.

With `Cc1cc(=O)[nH]c(SCC(=O)c2ccc3c(c2)OCCO3)n1`, the IC50 (on Histone deacetylase 1; on Histone deacetylase 2; at Histone deacetylase 3; on Histone deacetylase 4; at Histone deacetylase 5; in experiment [1]) was above 100 µM throughout. For the same compound, the IC50 on Histone deacetylase 7, at Histone deacetylase 8 and at Histone deacetylase 9 was above 100 µM throughout.

In the case of `CC(=O)Nc1ccc(C(=O)CSc2nccc(C)n2)cc1`, the IC50 (on Histone deacetylase 1; on Histone deacetylase 2; on Histone deacetylase 3; on Histone deacetylase 4; on Histone deacetylase 5; in [1]) was above 100 µM each time. The IC50 at Histone deacetylase 7, on Histone deacetylase 8 and on Histone deacetylase 9 was above 100 µM in each case.

Consider `COc1ccc(C(=O)CSc2nc(C)cc(O)n2)cc1`, for which the IC50 on Histone deacetylase 1 was above 100 µM; at Histone deacetylase 2, above 100 µM; on Histone deacetylase 3, above 100 µM; at Histone deacetylase 4 it was above 100 µM; on Histone deacetylase 5, above 100 µM; in [1], 60.9 µM. For the same compound, the IC50 on Histone deacetylase 7, on Histone deacetylase 8 and on Histone deacetylase 9 was above 100 µM in each case.

Take `COC(=O)CSc1nc(C)cc(=O)[nH]1`: the IC50 (at Histone deacetylase 1; on Histone deacetylase 2; on Histone deacetylase 3; on Histone deacetylase 4; on Histone deacetylase 5; in experiment [1]) was above 100 µM in each case. For the same compound, the IC50 on Histone deacetylase 7, on Histone deacetylase 8 and at Histone deacetylase 9 was above 100 µM each time.

Regarding `CC(=O)Nc1ccc(C(=O)COc2nc(C)cc(O)n2)cc1`, the IC50 was above 100 µM on Histone deacetylase 1; above 100 µM on Histone deacetylase 2; above 100 µM at Histone deacetylase 3; 54.2 µM at Histone deacetylase 4; 16.7 µM on Histone deacetylase 5; 88 µM in experiment [1]. In addition, the values for the IC50 on Histone deacetylase 8 and at Histone deacetylase 9 were above 100 µM and 11.7 µM, respectively.

With `COc1cc(C)nc(SCC(=O)c2ccc(NC(C)=O)cc2)n1`, the IC50 (at Histone deacetylase 1; at Histone deacetylase 2; at Histone deacetylase 3; on Histone deacetylase 4; on Histone deacetylase 5; in [1]) was above 100 µM in each case. Also, the IC50 at Histone deacetylase 7, at Histone deacetylase 8 and at Histone deacetylase 9 was above 100 µM in each case.

Regarding `Cc1cc(=O)[nH]c(SCC(=O)c2ccc(C(C)(C)C)cc2)n1`, the IC50 on Histone deacetylase 1 is above 100 µM; on Histone deacetylase 2 it was above 100 µM; on Histone deacetylase 3, above 100 µM; on Histone deacetylase 4 it was above 100 µM; at Histone deacetylase 5, 94.3 µM; in [1], above 100 µM. Moreover, the IC50 on Histone deacetylase 7, at Histone deacetylase 8 and at Histone deacetylase 9 was above 100 µM in each case.

`CC(=O)N(C)c1ccc(C(=O)CSc2nc(C)cc(O)n2)cc1`: the half-maximal inhibitory concentration (IC50) (at Histone deacetylase 1; on Histone deacetylase 2; at Histone deacetylase 3; at Histone deacetylase 4; at Histone deacetylase 5; in [1]) was above 100 µM each time. In addition, the half-maximal inhibitory concentration (IC50) at Histone deacetylase 7, on Histone deacetylase 8 and at Histone deacetylase 9 was above 100 µM throughout.

Regarding `Cc1cc(O)nc(SCC(=O)C(C)(C)C)n1`, the IC50 (at Histone deacetylase 1; on Histone deacetylase 2; at Histone deacetylase 3; at Histone deacetylase 4; on Histone deacetylase 5; in [1]) was above 100 µM each time. In addition, the IC50 on Histone deacetylase 7, on Histone deacetylase 8 and at Histone deacetylase 9 was above 100 µM throughout.

In the case of `CC(=O)Nc1ccc(C(=O)CSc2nc(C)cc(C)n2)cc1`, the IC50 (at Histone deacetylase 1; at Histone deacetylase 2; at Histone deacetylase 3; on Histone deacetylase 4; at Histone deacetylase 5; in experiment [1]) was above 100 µM in each case. Besides, the IC50 at Histone deacetylase 7, on Histone deacetylase 8 and on Histone deacetylase 9 was above 100 µM each time.

The record behind these values is ChEMBL document CHEMBL1800036, “A novel HDAC inhibitor with a hydroxy-pyrimidine scaffold” (Bioorg Med Chem Lett, 2011).
